Reference: ChEMBL document CHEMBL1123173, “Synthesis and antiherpes virus activity of phosphate and phosphonate derivatives of 9-[(1,3-dihydroxy-2-propoxy)methyl]guanine” (1986)
Active and inactive are the calls of the source. The rule behind the calls is not given here.

Tests used:
Vero [1] = test: In vitro antiviral activity was measured against HSV-1(F) in Vero cells; format: functional; details: Chlorocebus sabaeus, read-out: ID50 (the source's name)
Vero [2] = test: In vitro antiviral activity was measured against HSV-2(G) in Vero cells; format: functional; details: Chlorocebus sabaeus, read-out: ID50 (the source's name)
Mus musculus [3] = test: Effect of oral treatment with compound on HSV-2 induced mortality in mice at 20 mg/kg dose; 6/20; format: functional
Procedure, shortened: (§1)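 Female Swiss-Webster mice, about 20 g, infected intraperitoneally with 5×10^4 PFU of HSV-2 strain G (about ten LD50). Oral dosing once every 24 h for 4 days, starting 24 h post-infection, with a saline-treated control group. Groups of 19–20 mice. Survivors were scored and compared by Fisher exact test. Mean survival time (days ± SD) was compared by Mann-Whitney U test. NS means p > 0.05.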

Mus musculus [4] = test: Effect of on mean survival time upon oral treatment on HSV-2 induced mortality in mice at 10 mg/kg dose; format: functional; procedure, shortened: as §1
Mus musculus [5] = test: Effect of oral treatment with compound on HSV-2 induced mortality in mice at 10 mg/kg dose; 4/20; format: functional; procedure, shortened: as §1
Mus musculus [6] = test: (§2) Effect of oral treatment with compound on HSV-2 induced mortality in mice at 20 mg/kg dose; NS=Not significant; format: functional, organism-based; set-up: dose 20 mg/kg; procedure, shortened: as §1
Mus musculus [7] = test: (§3) Effect of oral treatment with compound on HSV-2 induced mortality in mice at 5 mg/kg dose; NS=Not significant; format: functional, organism-based; set-up: dose 5 mg/kg; procedure, shortened: as §1
Mus musculus [8] = test: Effect of oral treatment with compound on HSV-2 induced mortality in mice at 5 mg/kg dose; format: functional; procedure, shortened: as §1
Mus musculus [9] = test: Effect of oral treatment with compound on HSV-2 induced mortality in mice at 20 mg/kg dose; format: functional; procedure, shortened: as §1
MRC5 = test: In vitro antiviral activity was measured against HCMV(AD-169) in MRC5 cells; format: functional; details: Homo sapiens, read-out: ID50 (the source's name)
Mus musculus [10] = test: (§4) Effect of oral treatment with compound on HSV-2 induced mortality in mice at 10 mg/kg dose; NS=Not significant; format: functional, organism-based; set-up: dose 10 mg/kg; procedure, shortened: as §1
Vero [11] = test: In vitro anticellular activity was measured against vero cells; format: functional; details: Chlorocebus sabaeus, read-out: ID50 (the source's name)
Procedure, shortened: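 Cell proliferation assay in uninfected Vero cells.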

Vero [12] = test: In vitro antiviral activity was measured against HSV-1 (F delta 305) in Vero cells; format: functional; details: Chlorocebus sabaeus, read-out: ID50 (the source's name)
Mus musculus [13] = test: Effect of on mean survival time upon oral treatment on HSV-2 induced mortality in mice at 20 mg/kg dose; format: functional; procedure, shortened: as §1
Mus musculus [14] = test: Effect of on mean survival time upon oral treatment on HSV-2 induced mortality in mice at 5 mg/kg dose; format: functional; procedure, shortened: as §1
Vero [15] = test: In vitro antiviral activity was measured against HSV-1 (MP-PAA/DHPG) in Vero cells; format: functional; details: Chlorocebus sabaeus, read-out: ID50 (the source's name)
Mus musculus [16] = test: Effect of oral treatment with compound on HSV-2 induced mortality in mice at 10 mg/kg dose; format: functional; procedure, shortened: as §1
Mus musculus [17] = test: as §3; format: functional, organism-based; set-up: dose 5 mg/kg; remark: listed apart in the source
Procedure, shortened: (§5)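 Female Swiss-Webster mice (ca. 20 g) infected intraperitoneally with 5×10^4 PFU HSV-2 strain G (about ten 50% lethal doses). Oral dosing once every 24 h for 4 days, starting 24 h postinfection; saline controls. Survivors/total recorded, survivor increase tested by Fisher exact test; mean survival time (days ± standard deviation) compared by Mann-Whitney U test.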

Mus musculus [18] = test: Effect of oral treatment with compound on HSV-2 induced mortality in mice at 10 mg/kg dose; 2/20; format: functional; procedure, shortened: as §1
Mus musculus [19] = test: Effect of oral treatment with compound on HSV-2 induced mortality in mice at 20 mg/kg dose; 12/20; format: functional; procedure, shortened: as §1
Mus musculus [20] = test: Effect of oral treatment with compound on HSV-2 induced mortality in mice at 5 mg/kg dose; 1/19; format: functional; procedure, shortened: as §1
Mus musculus [21] = test: Effect of oral treatment with compound on HSV-2 induced mortality in mice at 10 mg/kg dose; 0/20; format: functional; procedure, shortened: as §1
Mus musculus [22] = test: Effect of oral treatment with compound on HSV-2 induced mortality in mice at 5 mg/kg dose; 3/20; format: functional; procedure, shortened: as §1
Mus musculus [23] = test: as §4; format: functional, organism-based; set-up: dose 10 mg/kg; procedure, shortened: as §5; remark: listed apart in the source
Mus musculus [24] = test: Effect of oral treatment with compound on HSV-2 induced mortality in mice at 20 mg/kg dose; 3/20; format: functional; procedure, shortened: as §1
Mus musculus [25] = test: as §2; format: functional, organism-based; set-up: dose 20 mg/kg; procedure, shortened: as §5; remark: listed apart in the source

SMILES | IC50 (Vero [1]) [µM] | IC50 (Vero [2]) [µM] | MST (Mus musculus [4]) [days] | Survivor increase (Mus musculus [6]) | Survivor increase (Mus musculus [7]) | p-value for mean survival time increase (Mus musculus [9]) | IC50 (MRC5) [µM] | Survivor increase (Mus musculus [10]) | IC50 (Vero [11]) [µM] | IC50 (Vero [12]) [µM] | MST (Mus musculus [13]) [days] | MST (Mus musculus [14]) [days] | IC50 (Vero [15]) [µM] | MST increase (Mus musculus [16]) | MST increase (Mus musculus [17]) | other results
Nc1ncnc2c1ncn2COC1COP(=O)(O)OC1 (stereo unspecified) | 600 | > 1000 | – | – | – | – | – | – | – | – | – | – | – | – | – | –
Nc1nc(O)c2ncn(COC(COP(=O)(O)O)COP(=O)(O)O)c2n1 | 0.4 | 5 | 10.8 | inactive | inactive | <0.02 | 8 | inactive | 800 | 13 | 10.6 | 9.6 | > 200 | <0.05 | inactive | Survivors (Mus musculus [3]): 6; Survivors (Mus musculus [5]): 4; Survivors (Mus musculus [8]): 8
Nc1nc(O)c2ncn(COC(CO)COP(=O)(O)O)c2n1 (stereo unspecified) | 0.2 | 1.7 | 11.3 | – | inactive | <0.001 | 12 | inactive | 700 | 6 | 10.5 | 10 | > 200 | <0.01 | inactive | Survivors (Mus musculus [18]): 2; Survivors (Mus musculus [19]): 12; Survivor increase (Mus musculus [9]): 0.002; Survivors (Mus musculus [20]): 1
Nc1nc(O)c2ncn(COC(CO)CCP(=O)(O)O)c2n1 (stereo unspecified) | 28 | > 100 | 8.3 | inactive | inactive | – | 10 | inactive | > 1000 | 50 | 8.3 | 8.2 | > 200 | – | inactive | Survivors (Mus musculus [21]): 0; Survivors (Mus musculus [22]): 3; MST increase (Mus musculus [23]): inactive; Survivors (Mus musculus [24]): 3; MST increase (Mus musculus [25]): inactive
